Screening results: PubChem BioAssay, several laboratories
A3G deaminase: APOBEC3G (human) deaminase inhibition | Q9HC16 | recombinant A3G, ssDNA deamination FAM/TAMRA fluorescence | inhibition, % at 20 µM | 0.28% of 330,000 active;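 active means inhibition of at least 40% at 20 µM, with no more than 30% in the related APOBEC3A deaminase screen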
PHOSPHO1 inh: blocks human PHOSPHO1 phosphatase activity; Q8TCT1; recombinant PHOSPHO1, absorbance phosphatase assay; inhibition, % at 13.3 µM; 1.1% of 290,000 active; AID 1565; in the data active means inhibition above about 60%
pCIP destab: p/CIP protein destabilization | Q05BA5 | F442A p/CIP-EGFP cells, EGFP fluorescence, 16 h | decrease of EGFP signal, % at 10 µM | 0.01% of 290,000 active;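 active means EGFP signal decrease of at least 30% at 10 µM or well 3 SD below plate mean, unless failing retest; inactive means the rest, including hits failing retest or dose response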
Tb MetRS inh: blocks T. brucei methionyl-tRNA synthetase activity. inhibition, % at 11.9 µM. purified T. brucei MetRS, ATP depletion, Kinase-Glo luminescence. AID 624268. 0.4% of 360,000 active;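 active means inhibition above a per-plate cutoff of the control wells' mean inhibition plus 3 SD, cut at about 5.5% in these data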
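Test system – parasite MetRS enzyme · Reagent – substrates ATP, L-methionine and bulk Escherichia coli tRNA · Doses – 11.9 µM compound single dose, 0.9% DMSO · Times – 15 min enzyme-compound preincubation, 2 h reaction, 10 min detection, 25 °C · Signal – Kinase-Glo luminescence, ATP depletion format · Controls – DMSO-only wells as low control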
APOBEC3A inh: human APOBEC3A DNA deaminase inhibition | recombinant A3A, FAM/TAMRA ssDNA deamination fluorescence | 0.41% of 330,000 active | P31941 | inhibition, % at 20 µM | AID 493011;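 active means at least 40% inhibition at 20 µM here, with at most 30% in a related deaminase screen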
APOBEC3A confirm: APOBEC3A (human) deaminase inhibition, confirmed; 63% of 1,400 active; recombinant A3A, ssDNA deaminase UDG fluorescence assay; inhibition, % at 20 µM; AID 493151; shares compounds with APOBEC3A inh;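 active means inhibition reaching a set limit, 80% of the first screen's cutoff, at 20 µM in any replicate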
UDG ctr A3A: counter-screen for APOBEC3A inhibitors: UDG; shares compounds with APOBEC3A inh; UDG counterscreen, FAM/TAMRA uracil oligo fluorescence; inhibition, % at 20 µM; 1,000 tested, under 10 active; AID 504714; call rule not given here
Numbers stand for hits; - = inactive; . = no result given. Rows were chosen to be rich in hits. Some 1.8% of all compounds tested hit in one or more screens of this group.

SMILES	A3G deaminase	PHOSPHO1 inh	pCIP destab	Tb MetRS inh	APOBEC3A inh	APOBEC3A confirm	UDG ctr A3A
COc1ccc2[nH]c(=O)c(CN(C(=O)NC3CCCCC3)C3CCCC3)cc2c1	-	-	-	-	-	.	.
Cc1cccc(NC(=O)/C(C#N)=C\c2cn(CC(=O)O)c3ccccc23)c1	-	-	-	-	53	-	.
Cn1cccc2[nH]c(=O)nc1-2	-	-	-	-	77.6	-	.
N#CC(C#N)=Cc1cccn1-c1ccc(C(=O)O)cc1	-	-	-	-	-	.	.
O=C(NCCc1ccccc1)c1ccc2nc(-c3ccco3)c(-c3ccco3)nc2c1	-	-	-	-	-	.	.
Cc1ccc(OCC(=O)Nc2nnc(S(=O)(=O)N3CCC(C)CC3)s2)cc1	-	-	-	-	43	-	.
COc1ccccc1NS(=O)(=O)c1cc(NC(=O)CN2C(=O)NC3(CCCC3)C2=O)ccc1C	-	.	.	-	-	.	.
O=C(Nc1ccc(-c2cn3ccsc3n2)cc1)C1CC1	-	88.3	-	-	77.5	-	-
CC1=C(C(=O)OCc2ccc([N+](=O)[O-])cc2)N2C(=O)C(NC(=O)Cc3ccccc3)C2SC1 (stereo not given)	-	-	-	-	50.2	39.6	-
O=C(CCC(=O)N1CCOc2ccc(Cl)cc21)NCc1ccccc1	-	-	-	-	-	.	.
COc1ccc(/C=C2\C(=O)NCC(=O)N2C)cc1	-	-	-	-	51.5	74.8	-
CCCCN(C(=O)c1cnccn1)c1c(N)n(CCC)c(=O)[nH]c1=O	-	.	.	-	45.0	45.5	-
CC(=O)Nc1ccc(S(=O)(=O)/N=C2/NC(=O)/C(=C\c3ccco3)S2)cc1	-	-	-	-	60	32	-
O=C(Nc1ccccc1)c1cc(C2CCCN(C(=O)c3cccs3)C2)on1 (stereo not given)	.	.	.	-	.	.	.
O=C1/C(=C/c2ccco2)SC(=S)N1C1CCS(=O)(=O)C1 (stereo not given)	-	-	-	-	47.1	51.6	.
N#C/C(=C/c1cccn1-c1cccc(C(=O)O)c1)c1ccc(Cl)cc1	-	-	-	-	70.1	64.5	.
CCCCNC(=O)[C@H]1C[C@H]1[C@@H](O)[C@H](CO)NC(=O)[C@H](Cc1ccccc1)NC(=O)OC(C)(C)C	-	-	-	-	66	-	-
C=CCN1/C(=C2/SC(=S)N(C)C2=O)Sc2ccccc21	-	-	-	.	96	64	.
O=P(OCC1CC1)(c1ccccc1)c1ccccc1	-	-	-	-	-	.	.
COc1ccc(NC(=O)CSCC(=O)Nc2nnc(CC(C)C)s2)cc1	-	.	.	-	-	.	.
Cc1nc(NC(=O)c2c(-c3ccccc3)noc2C)sc1C(=O)N(C)C	-	-	-	-	-	.	.
COc1ccc(C(C#N)=Cc2ccc(OC)c(OC)c2)cc1	.	.	.	-	.	.	.
O=C(NCC(c1ccco1)N1CCOCC1)c1ccc(F)cc1 (stereo not given)	-	.	.	-	-	.	.
O=C(CCl)Nc1cccc(S(=O)(=O)N2CCCCCC2)c1	-	-	-	-	-	.	.
COc1ccc(N2CCN(C(=O)CCCCCn3c(=S)[nH]c4cc5c(cc4c3=O)OCO5)CC2)cc1	-	-	-	-	-	.	.
SMILES	A3G deaminase	PHOSPHO1 inh	pCIP destab	Tb MetRS inh	APOBEC3A inh	APOBEC3A confirm	UDG ctr A3A
CCOc1ccc2[nH]c(=O)c(CN(C(=O)N3CCOCC3)C3CC3)cc2c1	.	-	-	.	.	.	.
CCN1CCN(c2ccc(S(=O)(=O)N3CCOCC3)cc2NC(=O)/C=C/c2ccc([N+](=O)[O-])cc2)CC1	-	.	.	-	43	48	-
CCOc1cc(N2CCOCC2)c(OCC)cc1NS(=O)(=O)c1cc(NC(C)=O)ccc1OC	-	-	-	-	46.3	19.7	-
CCCCn1c2c(c(=N)c3c1CCC3)CCC2	-	95	-	-	63	78	-
O=C(c1ccc(=O)oc1)N1CCCc2ccccc21	-	-	-	-	71	60	.
Cc1ccc2ccc(C#N)cc2c1O	.	.	.	-	.	.	.
Cc1occc1-c1nnc(SCC(=O)NC2CC2)n1C(C)C	-	.	-	-	-	.	.
Cn1c(=O)c2ncn(CC(=O)NC3CCCCCC3)c2n(C)c1=O	-	84	-	-	43	-	.
CC(C)CN(C(=O)COC(=O)c1cc2c(s1)CCC2)C1CCS(=O)(=O)C1 (stereo not given)	-	-	-	-	45	44	.
CCOc1ccc(NC(=O)CN(C)C(=O)c2cccnc2Sc2ccccc2Cl)cc1OCC	-	.	.	-	-	.	.
COCCNC(=O)C1(C)CCN(Cc2ccc(C(C)C)cc2)C1 (stereo not given)	.	.	.	-	.	.	.
CCOC(=O)c1nn(-c2ccccc2)c(=O)c2c(N)scc12	-	-	-	-	-	.	.
Cc1c2ccccc2cc(Cc2ccccc2)[n+]1C	-	-	-	-	43	60	-
Cc1ccc(S(=O)(=O)N2CCN(C(=O)/C=C/c3ccco3)CC2)cc1	-	-	-	-	-	.	.
COc1cc(NC(=O)c2noc3c2CCC3)c(OC)cc1Cl	-	-	-	-	49	55	-
COc1ccc(CCN2C(=O)CC(Sc3ncccc3C(=O)O)C2=O)cc1OC (stereo not given)	-	-	-	-	98	-	-
Cc1cccc(NC(=O)Nc2c(C)n(C)n(-c3ccccc3)c2=O)c1	-	.	-	-	-	.	.
COc1ccc(N=Nc2[nH]c3ccc(C)cc3c2O)cc1	-	-	-	-	75	52	-
CCCCC(NC(=O)c1ccc(C#N)cc1)C(=O)NCCC (stereo not given)	-	.	.	-	-	.	.
Cc1nnc(SCC(=O)N2CCN(Cc3ccccc3)CC2)s1	-	-	-	-	-	.	.
COc1ccc(NC(=O)CCCSc2ccccc2)cc1	-	-	-	-	42	-	.
Cn1cnc(C(=O)N2CCN(c3ccccc3)CC2)c1C(=O)N1CCN(c2ccccc2)CC1	-	.	.	-	59	67	-
Cc1ccc(C23CC4CC(CC(C(=O)N5CCOCC5)(C4)C2)C3)cc1	-	-	-	-	-	.	.
CCN1CCN(c2ccc(S(=O)(=O)N3CCOCC3)cc2NC(=O)c2ccc(C(F)(F)F)cc2)CC1	-	.	.	-	60	-	.
O=C(OCC(=O)N1CCCc2ccccc21)c1cc(Cl)ccc1O	-	-	-	-	-	.	.
CCOC(=O)C1=C(C)Nc2sc(C(=O)c3ccc(F)cc3)c(N)c2C1c1ccc(C(=O)OC)cc1 (stereo not given)	-	-	-	-	76	-	-
